# Compound activity (PubChem)
# An excerpt weighted towards active compounds, which were near 2.5% of everything screened.
# B2AR ag – beta2AR agonists driving receptor internalization, primary screen, cell-based, FAP fluorogen, flow cytometry. Beta-2 adrenergic receptor (Homo sapiens), P07550. Am2.2-beta2AR cells. response, % (no concentration beside the values). actives 0.43% (n = 340,000). AID 504454, 2011;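 active = response above a set limit, near 3 SD of response in nonfluorescent compounds, cut at about 42% in these data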
# Target sequence (P07550 whole entry, looked up): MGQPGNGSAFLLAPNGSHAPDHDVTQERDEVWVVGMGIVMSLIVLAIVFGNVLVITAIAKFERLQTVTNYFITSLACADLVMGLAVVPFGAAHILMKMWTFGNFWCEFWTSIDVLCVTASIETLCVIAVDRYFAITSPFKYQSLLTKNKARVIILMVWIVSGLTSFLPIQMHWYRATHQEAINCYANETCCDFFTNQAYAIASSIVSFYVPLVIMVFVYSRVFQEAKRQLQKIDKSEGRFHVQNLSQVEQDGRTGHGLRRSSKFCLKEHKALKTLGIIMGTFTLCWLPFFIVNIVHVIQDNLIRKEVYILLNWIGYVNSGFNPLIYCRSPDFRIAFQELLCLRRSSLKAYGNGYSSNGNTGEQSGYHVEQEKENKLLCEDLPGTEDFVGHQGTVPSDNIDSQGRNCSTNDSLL
# NadD block – inhibitors of S. aureus NadD, primary screen, biochemical, colorimetric, uHTS; Nicotinate-nucleotide adenylyltransferase NadD (Staphylococcus aureus N315); purified NadD enzyme, colorimetric absorbance read-out; inhibition, % at 20 µM; actives 0.78% (n = 360,000); in the data active = inhibition above about 26%
# SENP1 inh – human SENP1 catalytic domain inhibitors, primary screen, biochemical, FRET, uHTS | inhibition, % at 10 µM | actives 0.21% (n = 360,000) | recombinant SENP1 catalytic domain, CyPet-SUMO1-YPet FRET cleavage | Sentrin-specific protease 1 (Homo sapiens), Q9P0U3 | AID 624204, 2012;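 active = inhibition at least 30% at 10 µM, raw YFP signal under a set limit, fluorescence ratio 0.5 to 1.5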;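 also: 0% = enzyme with DMSO and 100% = no enzyme wells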
# Target sequence (Q9P0U3 419-644 limits assumed): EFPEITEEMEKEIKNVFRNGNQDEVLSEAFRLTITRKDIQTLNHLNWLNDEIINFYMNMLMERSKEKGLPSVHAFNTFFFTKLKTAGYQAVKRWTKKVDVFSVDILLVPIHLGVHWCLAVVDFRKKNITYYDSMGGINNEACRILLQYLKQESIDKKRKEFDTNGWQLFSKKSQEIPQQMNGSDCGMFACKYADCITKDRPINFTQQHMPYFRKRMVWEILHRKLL
#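 Controls: no-enzyme wells low, DMSO-plus-enzyme wells high control. Test system: human recombinant His6-tagged SENP1 catalytic domain enzyme. Reagent: SFCypet-SUMO1-SFYpet FRET protein substrate, 25 nM final. Doses: one dose per compound, 10 µM, 0.5% DMSO. Detection: FRET, CFP and YFP emission. Timing: 50 min reaction at room temperature.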
# GRK2 inh – compounds blocking aptamer binding on GRK2 – biochemical, human GRK2, bead flow cytometry, HTS, primary screen; inhibition of aptamer binding, % at 10 µM; FAM-aptamer displacement from GRK2; actives 0.59% (n = 330,000);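 active = inhibition of aptamer binding above 40%, roughly 3 SD of noise, on plates passing a quality check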;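 also: median bead fluorescence of bound FAM aptamer so fluorescent compounds give negative values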
# ABHD5-PLIN5 inh – ABHD5-PLIN5 interaction inhibitors, primary screen, cell lysate, split luciferase complementation, luminescence; Perilipin-5 (Homo sapiens) + 1-acylglycerol-3-phosphate O-acyltransferase ABHD5 (Homo …; Split G. princeps luciferase complementation, 4 h; inhibition, % at 4 µM; actives 0.78% (n = 360,000); AID 602281, 2012;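 active = inhibition above the mean inhibition across every tested compound plus 3 SD, cut at about 22% in these data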;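 also: 0% = DMSO only wells and the 100% control is not disclosed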
# SENP1 inh conf – human SENP1 catalytic domain inhibitors, confirmation, biochemical, FRET endpoint, single concentration; actives 34% (n = 520); recombinant SENP1, CyPet-SUMO1-YPet FRET cleavage; shares compounds with SENP1 inh; inhibition, % at 10 µM; in the data active = inhibition mostly above about 35%, no sharp cut-off; inactive = mostly below about 32%;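 also: 0% = enzyme with DMSO and 100% = no enzyme control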
# SENP1 kin conf – human SENP1 catalytic domain inhibitors, confirmation, biochemical, kinetic FRET, single concentration | shares compounds with SENP1 inh | recombinant SENP1, CyPet-SUMO1-YPet FRET kinetic cleavage | inhibition, % at 10 µM | actives 26% (n = 520) | AID 651690, 2012; in the data active = inhibition mostly above about 32%, no sharp cut-off; inactive = mostly below about 29%;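 also: 0% = DMSO with enzyme and 100% = no enzyme substrate only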
# Active calls of the source: *; nt = no result shown.
SMILES,B2AR ag,NadD block,SENP1 inh,GRK2 inh,ABHD5-PLIN5 inh,SENP1 inh conf,SENP1 kin conf
CC(C)(C)n1nc2c(c1NC(=O)COc1ccc(Cl)cc1)CS(=O)(=O)C2,-0.9,-2.1,0.7,3.0,3.8,nt,nt
COc1cc(/C=C2/CCc3ccccc3C2=O)cc(OC)c1OC,10.0,0.5,4.9,0.0,14.8,nt,nt
C[C@@H]1CCC2[C@](C)(CO)[C@@H](O)CC[C@]2(C)[C@@]12CC[C@@](CO)(CC(=O)O)O2 (stereo partly drawn),0.3,-3.8,2.7,0.0,3.9,nt,nt
COc1ccc([C@H]2/C=C\CN(C(=O)CC(C)(C)C)[C@@H](C)C(=O)N2Cc2ccc(F)cc2)cc1,-7.6,0.6,2.9,2.0,-14.2,nt,nt
Cc1ccc(N2C(=O)[C@@H]3[C@H](C2=O)C2CCCN2[C@@H]3C(=O)c2ccccc2)cc1 (stereo partly drawn),-10.1,10.5,76.5,0.0,14.7,nt,nt
CCOCCCNS(=O)(=O)c1ccc(NC(=O)N2c3ccccc3Sc3ccccc32)cc1,12.3,-5.2,0.6,7.0,-3.8,nt,nt
CC(C)C(OC(=O)Cn1nnc2ccccc21)C(=O)NC1CCCC1 (stereo not drawn),3.9,-2.8,3.9,0.0,-0.8,nt,nt
Cc1noc(C)c1S(=O)(=O)N(CC(=O)NCCc1ccccc1)c1ccc(C(C)C)cc1,2.5,-5.1,1.6,5.0,-0.2,nt,nt
COc1ccc(NC(=O)C2CC(c3ccccc3O)=NO2)cc1OC (stereo not drawn),-6.4,-6.7,-0.6,nt,-5.5,nt,nt
COc1cccc(NC(=O)COC(=O)CCn2c(C)csc2=O)c1,-2.9,-0.3,1.6,0.0,4.7,nt,nt
CCOc1ccc(C(=O)Nc2cccc(C(=O)O)c2)cc1Cl,6.9,-1.5,-0.6,0.0,-1.1,nt,nt
COC(=O)C1=CC(C(=O)c2cccs2)=NN(c2ccc(OC)cc2)C1C(=O)OC (stereo not drawn),-1.9,0.7,60.7*,4.0,5.3,59.5*,38.5*
CCCOC(=O)Nc1nc2ccccc2o1,-111.6,-3.3,30.4*,7.0,2.1,1.9,2.7
COc1ccc(C=NNC(=O)CCCCC(=O)NN=Cc2ccc(OC)cc2)cc1,-6.1,2.2,1.9,nt,-13.4,nt,nt
CC(NS(=O)(=O)c1ccc2c(c1)oc(=O)n2C)c1ccccc1 (stereo not drawn),-130.7,-0.9,33.9*,0.0,-2.0,12.2,14.9
c1ccc(NC2=Nc3cccc4cccc2c34)cc1,2.9,-4.3,74.1*,0.0,1.9,43.2*,25.1
COc1ccccc1C(=O)COC(=O)Cn1[nH]c(=O)c2ccccc2c1=O,0.3,-2.9,1.7,0.0,-7.9,nt,nt
CCOC(=O)/C=C/c1cc(F)ccc1O,nt,nt,66.2*,nt,3.3,39.8*,38.2*
COc1cc(S(C)=O)ccc1-c1nc2ncccc2[nH]1 (stereo not drawn),-11.1,-1.7,0.0,0.0,4.5,nt,nt
Nc1ccc(C(=O)NC23CC4CC(CC(C4)C2)C3)cc1,4.2,0.0,2.3,0.0,2.8,nt,nt
CCOc1ccc(OCCC(=O)OCC(=O)Nc2ccc3c(c2)OCCO3)cc1,-2.8,-8.7,1.8,0.0,4.5,nt,nt
O=C1/C(=C/c2ccc([N+](=O)[O-])cc2)C=C(c2ccccc2)N1c1ccccc1,4.6,6.7,40.1*,0.0,4.8,-4.0,-2.5
CN(C)c1ccc(/C=N/NC(=O)c2cccc(C(=O)N/N=C/c3ccc(N(C)C)cc3)n2)cc1,2.6,17.0,37.6*,1.0,-6.8,-0.6,10.1
Cc1cccc(/C=N/n2c(-c3ccccc3)n[nH]c2=S)c1O,7.2,0.6,30.8*,0.0,-2.2,-6.1,13.3
NS(=O)(=O)c1ccc(Oc2ccc(S(N)(=O)=O)cc2)cc1,1.6,-4.6,0.9,0.0,-4.7,nt,nt
SMILES,B2AR ag,NadD block,SENP1 inh,GRK2 inh,ABHD5-PLIN5 inh,SENP1 inh conf,SENP1 kin conf
O=C1C(Cl)=C(N2CCCC2)C(=O)N1c1ccc(F)cc1,-12.1,-7.9,34.9*,1.0,-0.5,11.2,9.5
COc1ccc(/C=N/Nc2ccc(C(=O)O)cc2)c(OC)c1OC,17.2,-2.6,1.9,6.0,-0.5,nt,nt
O=C(N/N=C(\CC(=O)c1cccs1)C(F)(F)F)c1ccncc1,8.0,6.0,40.2*,0.0,-3.5,50.3*,38.0*
COc1cccc(OC)c1NC(=O)c1ccc(-c2cc(Cl)ccc2Cl)o1,nt,-2.1,0.7,nt,-13.2,nt,nt
O=C(N/N=C/c1ccccc1)c1ccco1,0.1,1.7,-0.9,0.0,9.3,nt,nt
O=C(CN1CCN(c2ccc(F)cc2)CC1)NCc1ccc(Cl)cc1,-3.0,-0.5,0.4,1.0,4.8,nt,nt
O=C1C2=C(SCCS2)C(=O)N1c1ccccc1,-2.2,-4.5,35.9*,0.0,2.4,21.4,28.6
NC(=O)C1CCN(C(=O)CCn2c(=O)oc3ccccc32)CC1,-147.5,-2.1,33.3*,0.0,-0.7,3.5,-4.3
CC(C)c1nnc(NC(=O)CCc2ccccc2)s1,-9.9,-6.5,1.1,0.0,9.6,nt,nt
[O-]/[N+](=C/c1ccccc1)c1ccccc1,2.7,0.8,1.1,0.0,-0.6,nt,nt
Cc1cc(Oc2ccc(=O)n(C)n2)nc(SCC(N)=O)n1,0.8,4.2,38.0*,0.0,1.0,-2.4,-3.7
C=CCn1c(SC(F)F)nc2scc(-c3ccco3)c2c1=O,5.3,-4.7,-4.7,0.0,4.5,nt,nt
Oc1ccc(C=NN=C2c3ccccc3-c3ccccc32)c(O)c1,-23.0,0.8,70.7*,nt,8.0,78.4*,50.8*
COc1ccc(NC2=Nc3cccc4cccc2c34)cc1,-2.1,1.0,77.4*,0.0,-3.7,57.4*,29.1
CCOCCCNS(=O)(=O)c1ccc(NC(=O)CN2C(=O)c3ccccc3C2=O)cc1,-3.5,-2.4,29.4*,0.0,-1.2,0.6,-2.1
Nc1c(C(=O)Nc2ccccc2)sc2nc3c(c(-c4ccco4)c12)CCCC3,7.1,15.7,-17.9,4.0,-2.6,nt,nt
NC(=O)N/N=C/c1ccc(N2CCOCC2)s1,-3.7,1.9,47.4*,0.0,-10.0,75.4*,51.8*
Cc1ccccc1-n1cc(C(=O)c2cc(Cl)ccc2O)cc(C#N)c1=O,2.8,2.7,43.0*,0.0,0.8,35.0,23.7
CS(=O)(=O)N(CC(=O)N1CCN(c2ccccc2F)CC1)C1CCCCC1,-0.6,1.1,0.5,3.0,-2.9,nt,nt
